Values joined by “and” are separate entries in the source; they are usually repeats but may differ in a detail not shown here. Equal values may be shown once. Marks after values point to notes of the source that are not given here.
Key:
[1] = M4112 levels in plasma, liver and tumor of mice bearing MC38 tumors; format: in vivo; conditions: MC38 tumor-bearing mice
In short: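 Female adult C57BL/6 mice were inoculated subcutaneously with 0.5×10^6 IDO1-expressing MC38 colon carcinoma cells. At average tumor volumes of about 200–250 mm3 they received a single oral dose of the test compound (30, 75 or 200 mg/kg) or vehicle. Plasma, liver and tumor were sampled at 1, 2, 4, 8 and 24 h. Drug, kynurenine and tryptophan were measured by LC-MS/MS, and the kynurenine:tryptophan ratio was derived. Data are mean±SEM.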

[2] = phase I trial: plasma pharmacokinetics; format: in vivo, human
In short: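 Patients were dosed orally twice daily. Blood was sampled on cycle 1 days 1 and 15 (predose and 0.5, 1, 2, 3, 4, 6 and 8 h postdose), on day 8 (predose), and on cycle 2 day 1 (predose and 2 h). Plasma drug levels were measured by LC-MS/MS. Non-compartmental analysis gave Cmax, tmax and AUC0–8, dose-normalized values, predose concentrations and day 15/day 1 accumulation. Dose proportionality was tested with a power model.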

IDO1 = IDO1 (Homo sapiens, UniProt P14902); experiment: IDO1 activity in ex vivo LPS-stimulated whole blood from M4112-treated patients
Sequence of IDO1 (P14902 whole entry): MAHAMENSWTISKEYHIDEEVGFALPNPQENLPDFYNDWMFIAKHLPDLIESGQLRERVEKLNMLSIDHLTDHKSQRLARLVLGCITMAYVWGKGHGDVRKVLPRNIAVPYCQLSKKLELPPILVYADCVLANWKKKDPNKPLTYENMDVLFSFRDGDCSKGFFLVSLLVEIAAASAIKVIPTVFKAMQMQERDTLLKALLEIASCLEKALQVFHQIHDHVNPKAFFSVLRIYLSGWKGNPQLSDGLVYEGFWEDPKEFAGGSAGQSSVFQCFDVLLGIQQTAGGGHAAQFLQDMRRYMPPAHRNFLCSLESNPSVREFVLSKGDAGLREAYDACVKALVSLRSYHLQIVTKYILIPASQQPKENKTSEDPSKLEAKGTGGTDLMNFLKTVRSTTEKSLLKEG

[3] = system: kynurenine and tryptophan in the plasma; experiment: phase I trial: plasma kynurenine and tryptophan; format: in vivo, human
In short: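 In this open-label dose-escalation study, patients received the test compound orally twice daily (100–800 mg, three per cohort, 28-day cycles). Plasma was collected on cycle 1 day 1 and day 15 (predose and 1, 2, 4 and 6 h postdose), day 8 (predose), and cycle 2 day 1 (predose and 2 h). Kynurenine and tryptophan were quantified by LC-MS/MS, ratios were calculated, and values were normalized to baseline.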

advanced solid tumors = experiment: phase I trial: preliminary antitumor activity; format: in vivo, human
In short: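 Patients with advanced solid tumors received twice-daily oral doses in 28-day cycles. CT or MRI was done at baseline and within 7 days before day 1 of cycles 3, 5 and 7, then every three cycles. The investigator assessed objective response, best overall response, disease control and progression-free survival per RECIST 1.1. Binary endpoints used exact Clopper-Pearson 95% CI and PFS used Kaplan-Meier.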

[4] = 100 to 600 mg two times per day, day 15
[5] = Cycle 1, day 1, 100 mg two times per day, n=3, geometric mean (CV%)
[6] = Cycle 1, day 1, 200 mg two times per day, n=3, geometric mean (CV%)
[7] = Cycle 1, day 1, 400 mg two times per day, n=3, geometric mean (CV%)
[8] = Cycle 1, day 1, 600 mg two times per day, n=3, geometric mean (CV%)
[9] = Cycle 1, day 1, 800 mg two times per day, n=3, geometric mean (CV%)
[10] = Cycle 1, day 8, 100 mg two times per day, n=3, geometric mean (CV%)
[11] = Cycle 1, day 8, 200 mg two times per day, n=3, geometric mean (CV%)
[12] = Cycle 1, day 8, 400 mg two times per day, n=3, geometric mean (CV%)
[13] = Cycle 1, day 8, 600 mg two times per day, n=3, geometric mean (CV%)
[14] = Cycle 1, day 8, 800 mg two times per day, n=3, geometric mean (CV%)
[15] = Cycle 1, day 15, 100 mg two times per day, n=3, geometric mean (CV%)
[16] = Cycle 1, day 15, 200 mg two times per day, n=3, geometric mean (CV%)
[17] = Cycle 1, day 15, 400 mg two times per day, n=3, geometric mean (CV%)
[18] = Cycle 1, day 15, 600 mg two times per day, n=3, geometric mean (CV%)
[19] = Cycle 1, day 15, 800 mg two times per day, n=1, individual value
[20] = Cycle 2, day 1, 100 mg two times per day, n=3, geometric mean (CV%)
[21] = Cycle 2, day 1, 200 mg two times per day, n=2, individual values
[22] = Cycle 2, day 1, 400 mg two times per day, n=3, geometric mean (CV%)
[23] = Cycle 2, day 1, 600 mg two times per day, n=2, individual values
[24] = Cycle 2, day 1, 800 mg two times per day, n=1, individual value

## NS(=O)(=O)[C@H]1CC[C@](F)(CC[C@H]2c3ccccc3-c3cncn32)CC1 [M4112]
[1]
  exposure to M4112 in the liver compared with both the plasma and the tumor: approximately 10 fold
[1]; single oral dose
  concentration of M4112 in the tumor by 24 hours post-treatment: decreased to baseline levels
[1]; single oral dose 30, 75 or 200 mg/kg, post-treatment
  time at which the concentration of M4112 in the tumor peaked: 1 to 2 h
[2]; [4]
  increase of mean exposure with dose: greater than dose-proportional
  slope estimate of dose proportionality (power model): 1.46–1.67
[2]; 100–600 mg dose range
  accumulation / autoinduction following two times per day dosing: no appreciable accumulation or evidence of autoinduction
[2]; [5]
  AUC0–8: 3550 (14.4) ngxh/mL
  AUC0–8/dose: 35.5 (14.4) ngxh/mL/mg
  Cmax: 806 (9.9) ng/mL
  Cmax/dose: 8.06 (9.9) ng/mL/mg
[2]; Cycle 1, day 1, 100 mg two times per day, n=3, median (min, max)
  tmax: 1.08 (1.08, 2.12) hours
[2]; [6]
  AUC0–8: 8740 (13.6) ngxh/mL
  AUC0–8/dose: 43.7 (13.6) ngxh/mL/mg
  Cmax: 2110 (13.6) ng/mL
  Cmax/dose: 10.5 (13.6) ng/mL/mg
[2]; Cycle 1, day 1, 200 mg two times per day, n=3, median (min, max)
  tmax: 2.10 (2.07, 3.08) hours
[2]; [7]
  AUC0–8: 27,700 (21.4) ngxh/mL
  AUC0–8/dose: 69.1 (21.4) ngxh/mL/mg
  Cmax: 7670 (39.6) ng/mL
  Cmax/dose: 19.2 (39.6) ng/mL/mg
[2]; Cycle 1, day 1, 400 mg two times per day, n=3, median (min, max)
  tmax: 1.08 (1.07, 1.08) hours
[2]; [8]
  AUC0–8: 50,400 (7.7) ngxh/mL
  AUC0–8/dose: 84.0 (7.7) ngxh/mL/mg
  Cmax: 11,700 (24.6) ng/mL
  Cmax/dose: 19.6 (24.6) ng/mL/mg
[2]; Cycle 1, day 1, 600 mg two times per day, n=3, median (min, max)
  tmax: 1.00 (0.97, 1.07) hours
[2]; [9]
  AUC0–8: 14,600 (85.1) ngxh/mL
  AUC0–8/dose: 18.2 (85.1) ngxh/mL/mg
  Cmax: 2770 (83.6) ng/mL
  Cmax/dose: 3.47 (83.6) ng/mL/mg
[2]; Cycle 1, day 1, 800 mg two times per day, n=3, median (min, max)
  tmax: 2.08 (2.07, 4.12) hours
[2]; [10]
  Cpre: 156 (58.2) ng/mL
  Cpre/dose: 1.56 (58.2) ng/mL/mg
[2]; [11]
  Cpre: 96.5 (85.0) ng/mL
  Cpre/dose: 0.482 (85.0) ng/mL/mg
[2]; [12]
  Cpre: 1240 (51.6) ng/mL
  Cpre/dose: 3.11 (51.6) ng/mL/mg
[2]; [13]
  Cpre: 4410 (54.5) ng/mL
  Cpre/dose: 7.35 (54.5) ng/mL/mg
[2]; [14]
  Cpre: 5200 (105.4) ng/mL
  Cpre/dose: 6.50 (105.4) ng/mL/mg
[2]; [15]
  AUC0–8: 4790 (25.4) ngxh/mL
  AUC0–8/dose: 47.9 (25.4) ngxh/mL/mg
  Cmax: 975 (34.9) ng/mL
  Cmax/dose: 9.75 (34.9) ng/mL/mg
  Cpre: 221 (20.5) ng/mL
  Cpre/dose: 2.21 (20.5) ng/mL/mg
[2]; Cycle 1, day 15, 100 mg two times per day, n=3, median (min, max)
  tmax: 3.08 (2.12, 4.13) hour
[2]; [16]
  AUC0–8: 7580 (11.5) ngxh/mL
  AUC0–8/dose: 37.9 (11.5) ngxh/mL/mg
  Cmax: 1720 (20.5) ng/mL
  Cmax/dose: 8.58 (20.5) ng/mL/mg
  Cpre: 199 (53.9) ng/mL
  Cpre/dose: 0.997 (53.9) ng/mL/mg
[2]; Cycle 1, day 15, 200 mg two times per day, n=3, median (min, max)
  tmax: 2.10 (1.00, 6.08) hour
[2]; [17]
  AUC0–8: 31,500 (28.8) ngxh/mL
  AUC0–8/dose: 78.8 (28.8) ngxh/mL/mg
  Cmax: 6560 (27.4) ng/mL
  Cmax/dose: 16.4 (27.4) ng/mL/mg
  Cpre: 1630 (45.7) ng/mL
  Cpre/dose: 4.08 (45.7) ng/mL/mg
[2]; Cycle 1, day 15, 400 mg two times per day, n=3, median (min, max)
  tmax: 1.08 (0.50, 3.00) hour
[2]; [18]
  AUC0–8: 59,500 (12.7) ngxh/mL
  AUC0–8/dose: 99.2 (12.7) ngxh/mL/mg
  Cmax: 12,100 (2.2) ng/mL
  Cmax/dose: 20.2 (2.2) ng/mL/mg
  Cpre: 3380 (42.4) ng/mL
  Cpre/dose: 5.63 (42.4) ng/mL/mg
[2]; Cycle 1, day 15, 600 mg two times per day, n=3, median (min, max)
  tmax: 1.03 (0.93, 2.17) hour
[2]; [19]
  AUC0–8: 93,200† ngxh/mL
  AUC0–8/dose: 116† ngxh/mL/mg
  Cmax: 21,100† ng/mL
  Cmax/dose: 26.4† ng/mL/mg
  Cpre: 9810† ng/mL
  Cpre/dose: 12.3† ng/mL/mg
  tmax: 2.00† hour
[2]; [20]
  Cpre: 128 (67.7) ng/mL
  Cpre/dose: 1.28 (67.7) ng/mL/mg
[2]; [21]
  Cpre: 83.3 ng/mL and 85.2 ng/mL
  Cpre/dose: 0.417 ng/mL/mg and 0.426 ng/mL/mg
[2]; [22]
  Cpre: 957 (72.1) ng/mL
  Cpre/dose: 2.39 (72.1) ng/mL/mg
[2]; [23]
  Cpre: 1910 ng/mL and 2560 ng/mL
  Cpre/dose: 3.18 ng/mL/mg and 4.27 ng/mL/mg
[2]; [24]
  Cpre: 8560† ng/mL
  Cpre/dose: 10.7† ng/mL/mg
[2]; across all dose levels on both days 1 and 15, approximately
  tmax: 1 to 3 h
[2]; cycle 1, day 1
  M4112 exposure of the 800 mg two times per day cohort: initially lower than that of the other dose groups
IDO1; 800 mg two times per day, throughout the dosing interval
  IDO1 activity inhibited: Approximately 90%
IDO1; across all doses tested
  IDO1 inhibition in ex vivo stimulated blood: rapid onset of IDO1 inhibition
IDO1; post-M4112 administration
  time of maximum IDO1 inhibition: 1 to 4 h
IDO1; steady state
  dose dependence of IDO1 inhibition: trend toward dose-dependent IDO1 inhibition
[3]; cycle 1 day 1, after 6 hours
  plasma kynurenine:tryptophan ratio: decrease
[3]; day 1 of cycle 1, up to 6 hours after the first dose, all dose levels
  decrease in plasma kynurenine levels: 12%–35
[3]; day 1 of cycle 1, 200 mg two times per day and above
  plasma tryptophan levels: increased
[3]; day 15 of cycle 1
  plasma kynurenine levels: returned to at least baseline levels
Advanced solid tumors; 9 of 15 patients
  best overall response stable disease, patients: 60.0%
Advanced solid tumors; 15 patients
  median progression-free survival: 3.7 months
  objective responses: no objective responses
